LEDGF integ inh = blocks HIV-1 LEDGF/p75-dependent DNA integration. TR-FRET IN-LEDGF/p75 DNA integration, Eu/Cy5. inhibition, % at 3.7 µM. 0.64% of 370,000 active;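 active = inhibition above the screen-wide mean plus 3 SD, cut at about 13% in these data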;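 note: signal is the Cy5 over europium emission ratio at 671 and 618 nm; 0% = plate median of compound wells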
RBBP9 inhibitor = inhibitors of human serine hydrolase RBBP9; 0.2% of 220,000 active; inhibition, % at 7.94 µM; recombinant RBBP9, FP-Rh probe fluorescence polarization; AID 1515;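 active = inhibition above the campaign mean of all tested compounds plus 3 SD, cut at about 14% in these data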;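 note: plate controls were DMSO wells with RBBP9 for no effect and wells lacking RBBP9 protein for full effect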
Target sequence (O75884 whole entry, looked up): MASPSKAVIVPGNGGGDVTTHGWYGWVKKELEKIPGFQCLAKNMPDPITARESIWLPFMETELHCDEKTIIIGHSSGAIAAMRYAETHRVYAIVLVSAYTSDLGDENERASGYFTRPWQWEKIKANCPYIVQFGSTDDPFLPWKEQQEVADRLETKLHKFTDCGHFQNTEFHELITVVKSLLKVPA
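System: RBBP9 protein / Quantity: 2.5 µM RBBP9 dispensing solution, before mixing / Also added: Serine-hydrolase probe FP-Rh, 375 nM pre-mixing / Dosing: 7.94 µM single dose, 0.794% DMSO / Timing: enzyme-compound preincubation 30 min, then probe labeling 45 min, 25 °C / Signal: FP readout at 525/598 nm / Controls: DMSO-treated enzyme wells and wells lacking RBBP9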
MBD2 DNA inh = blocks human MBD2 binding to methylated DNA; TR-FRET, MBD2 binding to methylated oligonucleotide; inhibition, % at 4.4 µM; 0.31% of 370,000 active; in the data active = inhibition above about 13%
Target sequence (Q9UBB5 whole entry, looked up): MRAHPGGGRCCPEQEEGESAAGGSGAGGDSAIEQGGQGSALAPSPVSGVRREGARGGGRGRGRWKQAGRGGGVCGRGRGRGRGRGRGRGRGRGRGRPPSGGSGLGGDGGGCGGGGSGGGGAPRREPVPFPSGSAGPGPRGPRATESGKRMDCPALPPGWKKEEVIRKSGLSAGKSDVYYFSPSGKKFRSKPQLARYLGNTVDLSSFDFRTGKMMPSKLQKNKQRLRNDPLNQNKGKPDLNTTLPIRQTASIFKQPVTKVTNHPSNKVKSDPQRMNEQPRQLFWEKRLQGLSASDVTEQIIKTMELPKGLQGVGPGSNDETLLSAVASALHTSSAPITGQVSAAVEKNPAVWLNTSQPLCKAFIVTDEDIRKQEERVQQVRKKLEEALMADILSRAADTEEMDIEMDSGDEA
UHRF1 MBD2 ctr = blocks human UHRF1 binding to methylated DNA. Q96T88. inhibition, % at 4.4 µM. UHRF1 binding to methylated oligo, TR-FRET. AID 687016. 0.75% of 370,000 active; in the data active = inhibition above about 21%;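 note: UHRF1 SRA domain binding a hemimethylated CpG hairpin DNA probe; 0% = median of test compound wells and 100% = reference inhibitor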
ABHD5-PLIN5 inh = blocks binding of human ABHD5 to perilipin-5; Split G. princeps luciferase complementation, luminescence, 4 h; inhibition, % at 4 µM; 0.78% of 360,000 active; AID 602281;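 active = inhibition above the mean inhibition across every tested compound plus 3 SD, cut at about 22% in these data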;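 note: 0% = DMSO only wells and the 100% control is not disclosed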
PRMT1 inh = inhibitors of human PRMT1. inhibition, % at 2.79 µM. Q99873. recombinant PRMT1, activity-based probe fluorescence polarization. AID 652257. 1.3% of 370,000 active;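 active = inhibition above about 21% made by adding two undisclosed values, limit read from the data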
* marks the source's active call; other numbers are inactive results; · = no result shown; ! = a repeat was not active. Shown are actives, neighbours in structure and some others; about 3.1% of the full set was active somewhere.

SMILES	LEDGF integ inh	RBBP9 inhibitor	MBD2 DNA inh	UHRF1 MBD2 ctr	ABHD5-PLIN5 inh	PRMT1 inh
O=C(CSC1=Nc2ccccc2C2CC=NN12)Nc1ccc(F)c(F)c1F (configuration not stated)	1	·	-2	-1	-5	22*
COc1ccc(C(=O)N/C(=C/c2cccs2)c2nc3ccccc3[nH]2)cc1OC	1	-3	1	-6	2	-1
CO[C@@]12[C@H](COC(N)=O)C3=C(C(=O)C(C)=C(N)C3=O)N1C[C@@H]1N[C@@H]12	1	·	0	4	-3	-2
CC(=O)Nc1ccc(S(=O)(=O)NCC(=O)N2CCN(S(=O)(=O)c3cccs3)CC2)cc1	7	·	2	0	-15	24*
C=CCN1C(=O)[C@@H](CC(=O)NCCCN2CCCC2=O)[C@]2(C(=O)OC)CCCCC=C12	5	·	-1	4	·	-4
Cc1ccccc1S(=O)(=O)N1CCCc2nc(C)c(C)cc21	-1	·	2	0	·	2
CC(C)C(=O)Nc1nnc(SCC(=O)NC2CCCC2)s1	0	·	4	93*	-6	0
O=C(CSc1nccc(=O)[nH]1)NCc1ccco1	2	-3	2	34*	-4	4
CCCC(=O)OC12CCCN(C1)/C(=C/c1ccc(Cl)cc1)C2 (configuration not stated)	1	·	-6	0	·	-2
CC(C)C[C@@H](CNCC(=O)[C@H](Cc1c[nH]c2ccccc12)NC(=O)c1[nH]cnc1C(=O)N[C@@H](C)CN)NC(=O)c1nc[nH]c1C(=O)N[C@@H](Cc1ccccc1)C(=O)O	-1	·	12	21*	-13	3
CCOC(=O)C[n+]1c(C)sc2ccc(OC)cc21	·	-18	·	·	-9	·
CC(C)CC(=O)Nc1nnc(SCC(=O)NC2CCCC2)s1	-2	·	-3	2	6	-2
C/C(CC(=O)NC12CC3CC(CC(C3)C1)C2)=N\NC(=O)Cc1cccs1	0	-6	0	1	2	-1
COC(=O)c1ccc(CN(c2ccccc2Cl)S(C)(=O)=O)cc1	-4	-7	-5	30*	-1	-5
CC1CCCCC1NC(=S)Nc1ccc(SC(F)F)cc1 (configuration not stated)	0	2	1	38*	-16	4
COc1ccc(-c2nc3ccc(C)cn3c2CC2CCCCC2)cc1OC	1	·	9	22*	-2	5
C[C@@H]1CN([C@@H](C)CO)C(=O)CCCn2nncc2CO[C@H]1CN(C)C(=O)Nc1cccc2ccccc12	3	·	8	24*	-9	8
COc1ccc(C(=O)/C=C/c2ccccc2F)c(OC(=O)c2ccc([N+](=O)[O-])cc2)c1	-3	-6	-1	3	28*	-1
O=C(O)c1ccccc1C(=O)c1cccs1	1	-12	8	24*	-11	-1
O=S(=O)(c1ccc(F)cc1)N1CCN(Cc2cc3c(cc2Br)OCCO3)CC1	0	·	2	1	-13	-4
CC(C)c1ccc(CN2CC(C(=O)Nc3ccccc3)CC2=O)cc1 (configuration not stated)	0	-1	-1	27*	4	-2
O=c1cc(-c2ccccc2)nc2cc(-c3ccc(Br)cc3)[nH]n12	-6	·	1	-3	4	0
Cc1ccc(-c2nc(C(Cl)Cl)c3ccccc3n2)cc1	-1	-1	4	47*	1	2
CCCCN1CCS(=O)(=O)N(Cc2cn(Cc3ccc(C)cc3)nn2)C(C(=O)OC)C1 (configuration not stated)	8	·	-6	-3	·	-5
COc1cc(NC(=S)N2CCN(c3ccccn3)CC2)c(OC)cc1Cl	-9	-2	3	3	-1	22*
SMILES	LEDGF integ inh	RBBP9 inhibitor	MBD2 DNA inh	UHRF1 MBD2 ctr	ABHD5-PLIN5 inh	PRMT1 inh
CCO[C@H]1OC(C(=O)N2CCN(Cc3ccc4c(c3)OCO4)CC2)=C[C@@H](c2cn(C(C)=O)c3ccccc23)[C@@H]1CCCO	-2	-2	-2	-1	5	0
COc1cc(/C=N/NC(=O)CSc2ccccn2)ccc1O	0	-5	-2	0	1	-1
C[C@@H]1ON(C)[C@H]2C[C@H]3c4cc(-c5ccc(F)cc5)ccc4CCN3C[C@@H]12	-2	·	-1	-1	·	0
CC1CC(C)CN(C(=O)COC(=O)c2ccc(N3CCCC3=O)cc2)C1 (configuration not stated)	0	·	-6	-2	2	-1
N#CC1=C(N)N2C(=C(C#N)C1c1ccccc1)Sc1ccccc12 (configuration not stated)	·	0	·	·	·	·
COc1ccc(C(=O)NC(=O)COC(=O)c2ccc3ncsc3c2)cc1	·	-2	·	·	·	·
CCOc1ccc(NC(=O)C2CC(=O)N(CCc3ccccc3)C2)cc1OC (configuration not stated)	0	·	-1	24*	-5	-5
CCOC(=O)N1CCN(Cc2ccc3c(c2)OCO3)CC1	-4	·	-5	3	1	0
CC1CCCC(C)N1C(=S)NCc1ccco1 (configuration not stated)	2	0	-2	0	-7	2
O=C(OCc1cn(Cc2ccc(Cl)cc2)nn1)N1CCOCC1	0	·	1	-2	·	-2
O=C(COc1ccc(F)cc1)Nc1nnc(S(=O)(=O)N2CCCC2)s1	-5	·	0	37*	-7	1
CC1CCC2(CCC(=O)N2CCCOC(=O)NC(C)(C)C)CC1 (configuration not stated)	4	·	6	2	·	2
Cc1noc(C)c1COc1ccccc1C(=O)N1CCN(S(=O)(=O)c2ccccc2Br)CC1	1	·	-10	-4	0	0
CCc1nnc(NC(=O)c2ccc(COc3ccccc3Cl)o2)s1	-3	·	-1	28*	4	1
COc1cc(CNC2CCCC2)c(Br)cc1OC1CCCC1	-4	-8	0	30*	8	1
O=C(CCNS(=O)(=O)c1ccccc1)NNC(=O)c1csc(N2CCOCC2)n1	-1	·	5	-1	-6	0
Cc1c(Cl)c([N+](=O)[O-])nn1CCCC(=O)N1CCN(c2ccccc2)CC1	1	-7	-4	31*	-3	2
COc1ccc(OCC(=O)Nc2nc3c(s2)CCCC3)cc1	1	·	-1	0	-6	-2
O=C1/C(=C/c2ccc([N+](=O)[O-])cc2)CCc2ccccc21	·	0	·	·	·	·
COc1ccccc1NC(=O)/C(=C/c1cccc([N+](=O)[O-])c1)c1ccccc1	-5	-3	-3	47*	-6	2
O=C(CSc1ccc(-c2ccco2)nn1)N1CCCC1	0	3	-2	-3	3	11

Screening results (PubChem BioAssay)
